One may read the MIC as the smallest concentration in the dilution series that meets the test's criterion for growth inhibition. Read a low MIC as inhibition by little substance.

MIC and inhibition data for 20 compounds are collected here from ChEMBL document CHEMBL4422620, “Synthesis of novel morpholine, thiomorpholine and N-substituted piperazine coupled 2-(thiophen-2-yl)dihydroquinolines as potent inhibitors of Mycobacterium tuberculosis” (Eur J Med Chem, 2019).

The subject of series [1] is Mycobacterium tuberculosis. Nature of the series: Antitubercular activity against Mycobacterium tuberculosis H37Rv after 7 days by Alamar blue assay. Type of series: functional. To be noted: 168 h. An outline of the steps: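 M. tuberculosis H37Rv inoculum from fresh LJ medium resuspended in 7H9-S (7H9 broth, 0.1% casitone, 0.5% glycerol, OADC), adjusted to McFarland No. 1, diluted 1:20. Serial two-fold drug dilutions in 7H9-S, with growth and sterile controls. Incubated at 37°C in normal atmosphere for 7 days, then Alamar blue added and plates re-incubated overnight. MIC was the lowest concentration fully inhibiting growth.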
Background: Resazurin is reduced to fluorescent resorufin, in cell work by metabolically active cells.

Series [2] can be described thus: Cytotoxicity against human HEK293T cells assessed as inhibition of cell growth at 50 ug/ml after 72 hrs by MTT assay relative to control. To be noted: read-out: GI. Type of series: cell-based, HEK-293T. An outline of the steps:
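HEK-293T cells exposed to compounds at 50 μg/mL for 72 h. Viability was read as cellular conversion of MTT to formazan and expressed as percentage inhibition.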

Values after ≈ are worked out from the molar mass of the structure shown.

With `ClC1=C(CN2CCN(Cc3ccccc3)CC2)CCc2nc(-c3cccs3)ccc21`, the MIC in series [1] was 1.56 µg/mL (≈ 3.58 µM). Also, in series [2], the inhibition at 72 h, 50 ug/ml came to 19.9%.

For the compound `ClC1=C(CN2CCN(c3ccccc3)CC2)CCc2nc(-c3cccs3)ccc21`, in series [1], the MIC was found to be 25 µg/mL (≈ 59.2 µM).

In turn, `COc1ccccc1N1CCN(CC2=C(Cl)c3ccc(-c4cccs4)nc3CC2)CC1` yielded an MIC in series [1] of 6.25 µg/mL (≈ 13.8 µM). Besides, the inhibition at 72 h, 50 ug/ml in series [2] worked out at 36.7%.

`NNC(=O)c1ccncc1` [ISONIAZID] registered an MIC in series [1] of 0.1 µg/mL (≈ 0.729 µM).

`CC(C)(C)OC(=O)N1CCN(CC2=C(Cl)c3ccc(-c4cccs4)nc3CC2)CC1` registered an MIC in series [1] of 25 µg/mL (≈ 56.1 µM).

For `O=C(O)c1cn(C2CC2)c2cc(N3CCNCC3)c(F)cc2c1=O` [CIPROFLOXACIN], in series [1], the MIC came out at 1.56 µg/mL (≈ 4.71 µM).

Consider `Fc1ccccc1N1CCN(CC2=C(Cl)c3ccc(-c4cccs4)nc3CC2)CC1`, for which, in series [1], the lowest concentration to inhibit growth (MIC) was 6.25 µg/mL (≈ 14.2 µM). Further, in series [2], the inhibition at 72 h, 50 ug/ml came to 32.6%.

`CO[C@H]1/C=C/O[C@@]2(C)Oc3c(C)c(O)c4c(O)c(c(/C=N/N5CCN(C)CC5)c(O)c4c3C2=O)NC(=O)/C(C)=C\C=C\[C@H](C)[C@H](O)[C@@H](C)[C@@H](O)[C@@H](C)[C@H](OC(C)=O)[C@@H]1C` [RIFAMPIN] gave an MIC in series [1] of 0.2 µg/mL (≈ 0.243 µM).

As for `ClC1=C(CN2CCSCC2)CCc2nc(-c3cccs3)ccc21`, inhibition of growth in series [1] (MIC) required 25 µg/mL (≈ 68.9 µM).

Compound `CC(=O)c1ccc(N2CCN(CC3=C(Cl)c4ccc(-c5cccs5)nc4CC3)CC2)cc1` displayed an MIC in series [1] of 25 µg/mL (≈ 53.9 µM).

For the compound `O=C(C1CC1)N1CCN(CC2=C(Cl)c3ccc(-c4cccs4)nc3CC2)CC1`, in series [1], the lowest concentration to inhibit growth (MIC) was 3.12 µg/mL (≈ 7.55 µM). In series [2], the inhibition at 72 h, 50 ug/ml was determined as 28.9%.

On to `ClC1=C(CN2CCN(c3ccccn3)CC2)CCc2nc(-c3cccs3)ccc21`, for which, in series [1], 1.56 µg/mL (≈ 3.69 µM) was the least that counted as inhibitory (MIC). In addition, the inhibition at 72 h, 50 ug/ml in series [2] turned out to be 20.1%.

In series [1], `Cc1ccccc1N1CCN(CC2=C(Cl)c3ccc(-c4cccs4)nc3CC2)CC1` gave an MIC of 25 µg/mL (≈ 57.3 µM).

`ClC1=C(CN2CCN(c3ccc(Cl)cc3)CC2)CCc2nc(-c3cccs3)ccc21` registered an MIC in series [1] of 25 µg/mL (≈ 54.8 µM).

As for `FC(F)(F)c1ccc(N2CCN(CC3=C(Cl)c4ccc(-c5cccs5)nc4CC3)CC2)cc1`, 25 µg/mL (≈ 51 µM) was the least that counted as inhibitory in series [1] (MIC).

As for `ClC1=C(CN2CCN(Cc3ccc(Cl)cc3)CC2)CCc2nc(-c3cccs3)ccc21`, the lowest concentration to inhibit growth in series [1] (MIC) was 12.5 µg/mL (≈ 26.6 µM).

Compound `CC[C@@H](CO)NCCN[C@@H](CC)CO` [ETHAMBUTOL] showed an MIC in series [1] of 3.13 µg/mL (≈ 15.3 µM).

For `ClC1=C(CN2CCOCC2)CCc2nc(-c3cccs3)ccc21`, in series [1], the MIC was found to be 6.25 µg/mL (≈ 18 µM). Besides, in series [2], the inhibition at 72 h, 50 ug/ml worked out at 34%.

`ClC1=C(CN2CCN(CC3OCCO3)CC2)CCc2nc(-c3cccs3)ccc21` gave an MIC in series [1] of 12.5 µg/mL (≈ 28.9 µM).

As for `ClC1=C(CN2CCN(Cc3ccc4c(c3)OCO4)CC2)CCc2nc(-c3cccs3)ccc21`, inhibition of growth in series [1] (MIC) required 25 µg/mL (≈ 52.1 µM).
